Screening results (PubChem)
Sampled rows, rich in hits. Any-hit rate of the full collection: about 2.3%.
PAFAH2 inh: PAFAH2 enzyme inhibitors, primary screen, biochemical, fluorescence polarization, human; 340,000 compounds, 0.99% hits; AID 492956, 2010; inhibition, % at 3.39 µM; Platelet-activating factor acetylhydrolase 2, cytoplasmic (Homo sapiens), Q99487; recombinant PAFAH2, FP-rhodamine activity probe;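 active = inhibition above the mean over all tested compounds plus 3 SD, cut at about 30% in these data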;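 also: inhibitors block probe labeling of enzyme so polarization drops; 0% = enzyme with DMSO and 100% = wells lacking PAFAH2 protein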
Apaf1 inhib: inhibitors of human Apaf-1 apoptosome, primary screen, biochemical, DEVD-Rh110 fluorescence, uHTS. reconstituted apoptosome caspase-3 activity. Apoptotic protease-activating factor 1 (Homo sapiens), O14727. inhibition, % at 20 µM. 330,000 compounds, 0.71% hits; active = inhibition of at least 40% at 20 µM;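 also: plate controls were DMSO wells for no effect and DEVD-CHO caspase inhibitor wells for full effect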
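System: reconstituted apoptosome with Apaf-1, cytochrome c, caspase-9, procaspase-3, dATP; Signal: Rh110 fluorescence intensity; Schedule: 30 min compound preincubation, 50 min activation, room temperature; Reagent: cytochrome c trigger plus (Z-DEVD)2-Rh110 caspase-3 substrate.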
PAFAH1B2 inh: PAFAH1B2 enzyme inhibitors, primary screen, biochemical, fluorescence polarization, human. recombinant PAFAH1B2, FP-rhodamine activity probe. 340,000 compounds, 1.2% hits. inhibition, % at 3.39 µM. AID 492953, 2010. Platelet-activating factor acetylhydrolase IB subunit alpha2 (Homo sapiens), P68402;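 active = inhibition above the mean of all tested compounds plus 3 SD, cut at about 24% in these data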;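 also: 0% = enzyme with DMSO and 100% = wells lacking PAFAH1B2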
TDP2 inh: human TDP2 enzyme inhibitors, primary screen, biochemical, epi absorbance, recombinant enzyme; Tyrosyl-DNA phosphodiesterase 2 (Homo sapiens), O95551; T5PNP hydrolysis, p-nitrophenol absorbance 415 nm; inhibition, % at 12.8 µM; 370,000 compounds, 0.34% hits; AID 720702, 2013;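 active = inhibition above the mean of all tested compounds plus 3 SD, set per campaign, cut at about 25% in these data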;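 also: 0% = DMSO with enzyme and 100% = buffer with substrate but no TDP2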
Target sequence (O95551 whole entry, looked up): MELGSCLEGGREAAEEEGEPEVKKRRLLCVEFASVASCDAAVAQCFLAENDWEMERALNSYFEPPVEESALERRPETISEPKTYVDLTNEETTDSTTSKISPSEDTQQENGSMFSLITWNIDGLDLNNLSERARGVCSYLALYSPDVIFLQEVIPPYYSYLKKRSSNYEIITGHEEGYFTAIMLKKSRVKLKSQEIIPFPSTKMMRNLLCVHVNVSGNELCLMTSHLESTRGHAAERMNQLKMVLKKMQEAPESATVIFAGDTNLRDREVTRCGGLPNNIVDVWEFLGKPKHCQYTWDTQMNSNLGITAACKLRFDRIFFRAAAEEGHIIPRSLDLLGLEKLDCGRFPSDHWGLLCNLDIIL
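test system = human TDP2 enzyme | input = TDP2 enzyme at 120 nM final | medium = 50 mM Tris-HCl pH 7.5 with Mg2+, KCl, DTT, BSA | also added = T5PNP substrate, 5 mM | times = 2 h at 37 °C | technique = epi absorbance | benchmarks = high control without enzyme, low control DMSO plus TDP2 | replication = each compound tested once, singlicate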
PAFAH1B3 inh: PAFAH1B3 enzyme inhibitors, primary screen, biochemical, fluorescence polarization, human | Platelet-activating factor acetylhydrolase IB subunit alpha1 (Homo sapiens), Q15102 | recombinant PAFAH1B3, FP-rhodamine probe | inhibition, % at 3.39 µM | 340,000 compounds, 0.28% hits | AID 492972, 2010;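 active = inhibition above the screen-wide average of all tested compounds plus 3 SD, cut at about 25% in these data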;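 also: 0% = enzyme with DMSO only and 100% = wells lacking PAFAH1B3 protein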
Target sequence (Q15102 whole entry, looked up): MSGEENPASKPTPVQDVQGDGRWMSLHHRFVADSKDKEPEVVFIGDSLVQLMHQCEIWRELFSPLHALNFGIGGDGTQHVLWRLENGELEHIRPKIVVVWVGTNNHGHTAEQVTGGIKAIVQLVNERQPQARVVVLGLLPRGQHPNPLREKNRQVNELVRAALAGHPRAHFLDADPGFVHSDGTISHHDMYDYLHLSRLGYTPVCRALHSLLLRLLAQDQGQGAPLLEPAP
The depositor's hits bear a star; / = no result shown.

SMILES	PAFAH2 inh	Apaf1 inhib	PAFAH1B2 inh	TDP2 inh	PAFAH1B3 inh
C[C@H]1[C@H](NC(=O)c2cccc(C(F)(F)F)c2)CC[C@@]23CCCN2C(=O)CCC[C@@H]13	/	/	/	9.5	/
CC(C)C(C(=O)Nc1nccs1)c1ccc(Cl)cc1 (stereo not drawn)	9.5	15.8	36.4*	-4.4	7.9
Cc1nc2cc(NCc3ccc(Cl)cc3)ccc2n1C	-1.6	3.0	27.6*	-7.9	-2.0
CC(Sc1ccc(S(=O)(=O)N2CCN(C)CC2)cn1)C(=O)NC1(C#N)CCCCC1 (stereo not drawn)	6.0	1.1	30.8*	-1.9	3.5
NC1=NC(=O)/C(=C/c2ccc(Br)cc2)S1	2.4	6.5	2.4	2.0	2.1
CCN(CC)CCN(C(=O)c1ccc(S(=O)(=O)N(CC)c2ccccc2)cc1)c1nc2c(OC)ccc(OC)c2s1	-2.5	-7.2	30.5*	-0.3	-4.6
C[C@@H]1CN([C@H](C)CO)C(=O)c2cccc(NC(=O)Nc3ccc(F)cc3)c2O[C@H]1CN(C)C(=O)Nc1ccc(C(F)(F)F)cc1	0.5	25.6	49.6*	-8.6	5.8
COc1ccc([C@@H]2CC=C(C(=O)O)[C@H](c3ccc(F)cc3)N2S(=O)(=O)c2ccc(Cl)cc2)cc1	3.6	20.6	28.7*	13.0	4.4
COC(CNC(=O)[C@H](Cc1ccccc1)NCC(=O)NC1CCCCC1)OC	/	/	/	-3.5	/
Cc1ccc(CNS(=O)(=O)c2ccc(Br)s2)cc1	3.4	10.7	25.1*	-15.3	2.9
COc1cccc(N(C)C(=O)[C@@H](C)[C@@H](O)c2ccc(Cl)cc2)c1	/	/	/	-5.0	/
COc1cccc(/C=C/C(=O)OCC(=O)NC2CCCCCC2)c1	/	/	/	-3.8	/
COC(=O)[C@]12C[C@H](CC(=O)N3CCOCC3)C(=O)N(CCC3=CCCCC3)C1=C[C@H](C1CCCC1)O[C@@H]2C	/	/	/	5.6	/
O=C(NCCO)Nc1ccc2nc(-c3ccco3)c(-c3ccco3)nc2c1	/	70.6*	/	/	/
CC(=O)NCc1ccc(OCCCN2CCC(C(O)(c3ccccc3)c3ccccc3)CC2)cc1	/	/	/	2.7	/
O=C(CCc1ccccc1)NNC(=S)NCc1ccc(Cl)cc1	-2.2	5.7	24.8*	-15.8	7.5
O=[N+]([O-])c1cc(C2Nc3cccc4cccc(c34)N2)ccc1Cl	7.7	28.5	37.1*	5.8	13.1
CCn1cnc2cc(NCc3ccc(Cl)cc3)ccc21	-3.2	3.9	32.4*	5.3	3.0
O=C1C(c2ccccc2)NC(=S)N1C1CCCCC1 (stereo not drawn)	2.1	-2.4	35.9*	-4.2	3.9
CC(C)NC1=C(Cl)C(=O)c2ccccc2C1=O	-1.3	63.2*	1.3	22.7	7.8
CC(C)CN(C(=O)COC(=O)c1ccc([N+](=O)[O-])s1)c1c(N)n(Cc2ccccc2)c(=O)[nH]c1=O	23.8	15.2	16.5	9.3	6.9
O=C(Nc1ccncc1)C1(c2ccccc2)CCCC1	3.2	-8.4	27.0*	16.1	4.3
Cc1ccc(S(=O)(=O)N2CCN(S(=O)(=O)N3CCC(C)CC3)CC2)c(C)c1	-10.5	4.8	2.2	-8.3	10.8
O=C(NCc1ccc2c(c1)OCO2)c1ccc(CSCc2ccc(Cl)cc2)o1	0.3	11.7	25.7*	4.7	6.2
CC(=O)N(c1ccc2oc(=O)sc2c1)S(=O)(=O)c1ccccc1	7.4	-11.9	11.5	0.9	6.3
SMILES	PAFAH2 inh	Apaf1 inhib	PAFAH1B2 inh	TDP2 inh	PAFAH1B3 inh
O=C(NC(=S)Nn1cnc2c(cnn2-c2ccccc2)c1=O)c1ccc(Cl)cc1	-5.0	7.7	-3.6	-9.8	-8.0
COc1ccc(COCC(O)CN2CCC(C(N)=O)CC2)cc1OC (stereo not drawn)	6.3	-1.0	0.1	7.6	9.6
CCC(C)(C)C1CCC2(CC1)NC(=O)N(CC(=O)NCCc1ccc(OC)c(OC)c1)C2=O (stereo not drawn)	1.0	11.4	25.4*	0.9	-0.8
CCNC(=O)N(C)[C@H]1C[C@H]2c3[nH]c4cccc(-c5ccc6c(c5)OCO6)c4c3CCN2C[C@H]1[C@H](C)O	/	/	/	-7.3	/
Cc1[nH][nH]c(=O)c1C(c1c(C)[nH][nH]c1=O)c1cn(Cc2ccc(F)cc2)c2ccccc12	-2.5	/	3.1	/	16.8
CCCC(=O)Nc1ccc2nc(SCC(=O)N3CCCC3)sc2c1	-9.5	-23.0	0.5	-4.7	9.7
CC(=O)c1ccc(OCCCC(=O)N2CCN(S(=O)(=O)c3cc(C)ccc3C)CC2)cc1	5.2	16.1	-0.9	-3.0	-2.8
O=C1[C@@H](C2CCCCC2)[C@@H]2c3ccccc3C=NN2[C@@H]2c3ccccc3C=NN12	/	/	/	10.3	/
Cc1cc(=O)[nH]c(SCC(=O)Nc2cc(S(=O)(=O)N3CCCC3)ccc2Cl)n1	6.2	-18.1	2.9	13.3	1.8
COc1ccccc1N(CC(=O)NCCSCc1ccc(C)cc1)S(=O)(=O)c1ccccc1	1.0	32.4	26.8*	3.6	1.3
CC(C)(C)c1ccc(NC(=O)CCNC(=O)c2ccco2)cc1	-1.0	2.6	0.9	-4.6	2.3
O=C(NCc1ccccc1)C1(CC2CC(c3ccccc3)=NO2)CCNCC1 (stereo not drawn)	-6.9	46.6*	0.1	-1.9	8.5
COc1ccc(OCc2nnc(SCC(=O)NC3CC4CCC3C4)o2)cc1 (stereo not drawn)	-6.0	8.3	6.1	10.2	-0.4
CCC(C)CNC(=O)CN1C(=O)C2CCCCN2C(=O)c2ccccc21 (stereo not drawn)	/	/	/	-10.1	/
c1ccc(SCc2cc(-c3ccccc3)no2)cc1	6.9	3.9	26.1*	2.9	9.7
N=c1n(Cc2ccccc2)c2ccccc2n1CC(O)c1ccco1 (stereo not drawn)	45.9*	-0.2	37.8*	-2.7	27.7*
OC[C@@H]1CC[C@@H]2O[C@H](CCc3ccc(-c4ccc(F)cc4)cc3)[C@@H](n3cc(C4CC4)nn3)C[C@@H]2O1	/	/	/	0.8	/
C=CS(=O)(=O)N(Cc1nnn(Cc2ccccc2)c1Br)[C@@H](CC(C)C)C(=O)OC	/	/	/	7.8	/
CC(C)(C)c1sc(N)nc1-c1ccccc1	-8.8	-15.2	26.9*	-17.8	4.4
